Experimental data taken from ChEMBL document CHEMBL4145444, “Investigating the structure-activity relationships of N'-[(5-nitrofuran-2-yl) methylene] substituted hydrazides against Trypanosoma cruzi to design novel active compounds” (Eur J Med Chem, 2018).
Active and inactive are the calls of the source. The calls are words filed in the database; no cut-off is given here.

Tests used:
[1] = test system: Trypanosoma cruzi; test: Antitrypanosomal activity against Trypanosoma cruzi Colombiana Tc1 epimastigotes measured after 72 hrs; format: functional, organism-based; details: for IC50: Trypanosoma cruzi, Colombiana, 72 h
How it was run: (§1)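 Exponentially growing epimastigotes (1.0*10^7 parasites/mL) cultured in LIT-FCS medium with compound from 0.4 to 300.0 µM, added from DMSO stock (DMSO ≤1.0%), 72 h at 28 °C. Viable parasites read by absorbance at 562 nm. PGI computed against untreated culture after subtracting compound/medium blanks. IC50 from sigmoid dose-response fit using at least six concentrations. Triplicates, at least two independent experiments.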

[2] = test system: Trypanosoma cruzi; test: Antitrypanosomal activity against Trypanosoma cruzi Silvio X10 cl1 Tc1 epimastigotes measured after 72 hrs; format: functional, organism-based; details: for IC50: Trypanosoma cruzi, Silvio X10 cl1, 72 h
How it was run: as §1, with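 “°C.” for “°C. Viable parasites read by absorbance at 562 nm.”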

[3] = test system: Trypanosoma cruzi; test: Antitrypanosomal activity Trypanosoma cruzi Y Tc2 epimastigotes measured after 72 hrs; format: functional, organism-based; details: for IC50: Trypanosoma cruzi, Y, 72 h; how it was run: as §1
[4] = test system: Trypanosoma cruzi; test: Antitrypanosomal activity Trypanosoma cruzi Bug 2149 cl10 Tc5 epimastigotes measured after 72 hrs; format: functional, organism-based; details: for IC50: Trypanosoma cruzi, Bug 2149 cl10, CL1-0, 72 h
How it was run: as §1, with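 “°C.” for “°C. Viable parasites read by absorbance at 562 nm.”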

[5] = test system: Trypanosoma cruzi; test: Antitrypanosomal activity against Trypanosoma cruzi Colombiana Tc1 trypamastigotes infected in monkey LLC-MK2 cells assessed as inhibition of parasite viability by measuring motility at 1 uM after 20 hrs by light microscopic method relative to control; format: functional; details: LLC-MK2, 20 h
How it was run: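 Colombiana trypomastigotes, centrifuged at 7,000 rpm at 4 °C, resuspended at 10^6/mL in DME with 2% FCS. Exposed to 1 μM compound, 0.5% DMSO final, 20 h at 37 °C, 5% CO2. Viability judged by motility under light microscope. Live parasites counted in a Neubauer chamber. % inhibition relative to drug-free control. Two independent experiments.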

[6] = test system: Trypanosoma cruzi; test: Antitrypanosomal activity against Trypanosoma cruzi Y Tc2 amastigotes infected in human U2OS cells after 72 hrs by Draq5 staining based HCS analysis; format: functional, organism-based
How it was run: (§2)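 U2OS cells (700/well, high-glucose DME, 10% FBS) seeded and incubated 24 h. Then infected with 2,800 Y-strain trypomastigotes harvested from LLC-MK2 cells. On day 3, 14-point 2-fold dilutions added, top 200 μM, 1% DMSO, 72 h. Fixed in 4% PFA, Draq5 stained, imaged at 20x. Infection ratio normalized to DMSO-mock infected and uninfected controls. IC50 by sigmoidal variable-slope fit. Doublets, duplicate experiments.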

[7] = Cytotoxicity against human U2OS cells assessed as reduction in cell viability; format: cell-based
[8] = Selectivity index, ratio of CC50 for cytotoxicity against human U2OS cells to IC50 for Trypanosoma cruzi Y Tc2 amastigotes infected in human U2OS cells; format: toxicity, cell-based; details: read-out: Ratio CC50/IC50
How it was run: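 Ratio of U2OS CC50 to Y-strain amastigote IC50, both from the same 72 h Draq5-stained HCS assay in infected U2OS cells (2-fold series up to 200 μM, 1% DMSO).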

[9] = test system: Trypanosoma cruzi; test: Antitrypanosomal activity against Trypanosoma cruzi Y Tc2 amastigotes infected in human U2OS cells up to 200 uM after 72 hrs by Draq5 staining based HCS analysis relative to control; format: functional; how it was run: as §2
[10] = test system: Trypanosoma cruzi; test: Antitrypanosomal activity against Trypanosoma cruzi Y Tc2 amastigotes infected in human U2OS cells at 1.56 uM after 72 hrs by Draq5 staining based HCS analysis; format: functional, organism-based
[11] = test system: Trypanosoma cruzi; test: Antitrypanosomal activity against Trypanosoma cruzi Y Tc2 amastigotes infected in human U2OS cells at 0.39 uM after 72 hrs by Draq5 staining based HCS analysis; format: functional, organism-based
[12] = test system: U2OS; test: Cytotoxicity against human U2OS cells assessed as effect on cell morphology at 1.56 uM after 72 hrs by HCS analysis; format: cell-based
[13] = test system: Trypanosoma cruzi; test: Potency index, ratio of benznidazole IC50 to compound IC50 for antitrypanosomal activity against Trypanosoma cruzi Y Tc2 amastigotes infected in human U2OS cells; format: functional
[14] = test system: Trypanosoma cruzi; test: Potency index, ratio of benznidazole IC50 to compound IC50 for antitrypanosomal activity against Trypanosoma cruzi Colombiana Tc1 epimastigotes; format: functional

Compound	log1/IC50 [1]	IC50 [1]	log1/IC50 [2]	IC50 [2]	log1/IC50 [3]	IC50 [3]	log1/IC50 [4]	IC50 [4]	inhibition at 1 µM [5]	IC50 [6]	CC50 [7]	selectivity ratio [8]	Emax [9]	Activity [10]	Activity [11]	Activity [12]	Ratio IC50 [13]	Ratio IC50 [14]
CCCCCCCc1ccc(C(=O)N/N=C/c2ccc([N+](=O)[O-])o2)cc1	5.98	1050 nM	5.7	1980 nM	5.86	1370 nM	6.17	670 nM	98.5%	820 nM	> 200 µM	> 244	103%	Active	inactive	Non-Toxic	70	
CCCCCCCOc1ccc(C(=O)N/N=C/c2ccc([N+](=O)[O-])o2)cc1	5.96	1090 nM	5.7	1990 nM	5.83	1470 nM	6.07	850 nM	98.5%	880 nM	> 200 µM	> 227	98.3%				70	
CCCCCC1CCC(C(=O)N/N=C/c2ccc([N+](=O)[O-])o2)CC1 (stereo unspecified)	5.83	1470 nM	5.64	2300 nM	5.6	2500 nM	5.9	1270 nM	98.5%	1660 nM	> 200 µM	> 120	103%					
CCOC(=O)N/N=C/c1ccc([N+](=O)[O-])o1	5.15	7070 nM	4.95	11300 nM	5.03	9280 nM	5.16	6920 nM										25 - 30
CC1CS(=O)(=O)CCN1/N=C/c1ccc([N+](=O)[O-])o1 (stereo unspecified) [NIFURTIMOX]	5	9930 nM	5.22		4.89		5.14		7.3%	5180 nM	85.2 µM	16.4	96.6%					
CCCCCc1ccc(C(=O)N/N=C/c2ccc([N+](=O)[O-])o2)cc1	5.75	1760 nM	5.42	3770 nM	5.59	2550 nM	5.7	1990 nM	98.5%	960 nM	> 200 µM	> 208	104%				70	
O=C(N/N=C/c1ccc([N+](=O)[O-])o1)c1ccc(-c2ccccc2)cc1	5.51	3060 nM	5.71		5.93		5.74			710 nM	109 µM	154	97.8%					
